In the library only some 2.5% were active in any assay of this set; here they are far more common.
SENP8 block-1 – inhibitors of human SENP8 protease; Q96LD8; inhibition, % at 20 µM; recombinant SENP8, Nedd8 substrate fluorescence; AID 602440; 360,000 tested, 0.64% active; in the data active = inhibition mostly above about 40%, no sharp cut-off; inactive = mostly below about 27%
SENP1 FRET inh – blocks the human SENP1 SUMO protease catalytic domain; recombinant SENP1 catalytic domain, CyPet-SUMO1-YPet FRET cleavage; inhibition, % at 10 µM; Q9P0U3; AID 624204; 360,000 tested, 0.21% active;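 active = inhibition at least 30% at 10 µM, raw YFP signal under a set limit, fluorescence ratio 0.5 to 1.5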;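 note: 0% = enzyme with DMSO and 100% = no enzyme wells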
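Test system: hSENP1 catalytic domain, recombinant; Amount: 20 pM final SENP1 enzyme; Medium: Tris pH 8 buffer plus EDTA, NaCl, BME, BSA, NP40, catalase; Schedule: 50 min enzyme reaction, room temperature, light-protected; Technique: FRET fluorescence in CFP and YFP emission channels; Controls: no-enzyme wells low, DMSO-plus-enzyme wells high control.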
SENP8 block-2 – inhibitors of human SENP8 protease; Q96LD8; purified SENP8, Z-RLRGG-aminoluciferin cleavage, luminescence; inhibition, % at 10 µM; 330,000 tested, 1.2% active; in the data active = inhibition above about 50%
SENP7 inh – SENP7 protease inhibition | recombinant SENP7, Z-RLRGG-aminoluciferin luminescence, 40 min | inhibition, % at 5 µM | 330,000 tested, 1.5% active;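 active = inhibition above about 50% at the single test dose, limit read from the data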;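 note: plate controls were DMSO with enzyme for no effect and no enzyme buffer wells for full effect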
SENP6 block – inhibitors of human SENP6 protease. Recombinant SENP6 catalytic domain, aminoluciferin luminescence. inhibition, % at 10 µM. 330,000 tested, 1.8% active;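 active = inhibition above about 50% at the single tested dose, limit read from the data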;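 note: plate controls were DMSO wells with enzyme for no effect and DMSO wells lacking enzyme for full effect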
Target sequence (Q9GZR1 628-1112 limits assumed): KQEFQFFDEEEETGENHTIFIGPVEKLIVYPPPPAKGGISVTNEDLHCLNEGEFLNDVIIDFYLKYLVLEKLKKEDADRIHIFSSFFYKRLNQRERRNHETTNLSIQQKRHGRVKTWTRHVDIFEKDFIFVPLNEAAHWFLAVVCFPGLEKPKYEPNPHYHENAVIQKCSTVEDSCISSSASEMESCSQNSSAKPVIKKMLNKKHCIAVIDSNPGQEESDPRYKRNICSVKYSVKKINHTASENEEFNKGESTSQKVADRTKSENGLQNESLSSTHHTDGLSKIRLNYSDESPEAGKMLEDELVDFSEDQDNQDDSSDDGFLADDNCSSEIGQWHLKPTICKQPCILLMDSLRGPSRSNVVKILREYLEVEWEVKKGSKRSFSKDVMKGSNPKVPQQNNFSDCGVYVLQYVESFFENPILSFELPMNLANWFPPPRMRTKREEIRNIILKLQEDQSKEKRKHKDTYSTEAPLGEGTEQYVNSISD
SENP8 confirm – confirmation of human SENP8 protease inhibitors; 6,200 tested, 40% active; shares compounds with SENP7 inh; AID 488912; inhibition, % at 12.5 µM; Recombinant SENP8, Z-RLRGG-aminoluciferin luminescence, 60 min;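 active = mean inhibition across replicates above about 50%, limit read from the data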
SENP6 confirm – confirmation of human SENP6 protease inhibitors. shares compounds with SENP7 inh. 6,200 tested, 58% active. recombinant SENP6, Z-RLRGG-aminoluciferin luminescence. inhibition, % at 12.5 µM. AID 488915
SENP7 confirm – confirmation of human SENP7 protease inhibitors; inhibition, % at 12.5 µM; shares compounds with SENP7 inh; 6,200 tested, 69% active; recombinant SENP7, Z-RLRGG-aminoluciferin luminescence, 40 min
Casp3 select – inhibits human caspase-3 in SENP selectivity test. shares compounds with SENP7 inh. purified caspase-3, Z-DEVD-aminoluciferin luminescence, 60 min. inhibition, % at 12.5 µM. 6,200 tested, 60% active. AID 488918;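 active = mean inhibition above about 50%, limit read from the data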;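 note: plate controls were enzyme with DMSO for no effect and wells without caspase-3 for full effect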
SENP luc ctr – counter-screen for SENP inhibitors: luminescence interference. shares compounds with SENP7 inh. Pre-incubated SENP8/Z-RLRGG-aminoluciferin, luciferase luminescence interference. inhibition, % at 12.5 µM. 6,200 tested, 39% active. AID 488919;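 active = mean inhibition above about 50% when retested at one dose, limit read from the data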;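 note: plate controls were DMSO wells with completed reaction for no effect and substrate without enzyme for full effect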
Numbers without * were called inactive; nt = no result given.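 Rule for the calls, unless noted: active = mean inhibition above about 50% in the one-dose retest (limit read from the data); inactive = the rest.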

SMILES	SENP8 block-1	SENP1 FRET inh	SENP8 block-2	SENP7 inh	SENP6 block	SENP8 confirm	SENP6 confirm	SENP7 confirm	Casp3 select	SENP luc ctr
Fc1ccc(OCc2nc3ccccc3s2)cc1	-27.0	-19.1	90.3*	93.7*	97.2*	82.4*	92.4*	101.7*	90.3*	78.9*
Cc1ccccc1-c1nc2cc(Cl)ccc2o1	10.4	-1.8	57.6*	81.4*	16.2	9.6	69.3*	94.4*	44.4	13.2
c1cnc2c(OCc3nc4ccccc4[nH]3)cccc2c1	2.5	1.2	-8.2	13.0	2.6	nt	nt	nt	nt	nt
CC(C)C[C@@H]1Cc2[nH][nH]c(=O)c2[C@H](C)O1	17.2	-0.6	nt	nt	nt	nt	nt	nt	nt	nt
Cc1c(NC(=S)N/N=C\c2ccccc2O)c(=O)n(-c2ccccc2)n1C	-212.4	-61.7	7.5	-1.0	-2.1	nt	nt	nt	nt	nt
COc1ccc(/C=C/C(=O)NCC(=O)N/N=C/c2cc(Br)ccc2OC)cc1	4.4	1.3	-2.9	84.1*	-5.9	3.1	-0.1	-0.9	-1.5	-1.6
CN1CCN(C(=O)c2ccc(-c3cccs3)s2)CC1	-478.2	-10.0	1.4	9.3	5.5	nt	nt	nt	nt	nt
CCS(=O)(=O)c1ccc(C=NNc2nc3ccccc3o2)cc1	-220.0	4.5	nt	nt	nt	nt	nt	nt	nt	nt
CN=c1scc(-c2ccco2)n1/N=C/c1ccc(O)c(O)c1	-16.4	-8.3	55.7*	8.3	68.1*	59.3*	62.6*	85.7*	44.6	62.0*
COc1ccc(C/C(N)=N/OC(=O)c2cccs2)cc1	5.7	2.0	-3.3	0.0	-3.8	nt	nt	nt	nt	nt
CCCNC(=O)c1c(O)c2c([nH]c1=O)CCCC2	7.4	1.2	-7.8	1.0	-8.6	nt	nt	nt	nt	nt
Oc1ccc(-c2nc3ccccn3c2NCc2ccco2)cc1	-496.4	-15.5	5.1	0.6	55.6*	24.9	19.7	60.8*	47.8	44.0
COC(=O)C1=C(C(=O)OC)[C@@H]2N(C)c3ccc(OC)cc3[C@@]23C[C@@H](C(=O)OC)N(C(=O)c2cc(C)oc2C)C3=N1	nt	nt	-6.4	0.1	-5.1	nt	nt	nt	nt	nt
O=C(c1c(O)c2ccccc2oc1=O)C1CCCCC1	9.8	0.5	9.4	2.3	2.9	nt	nt	nt	nt	nt
COc1cc(C(=O)N/N=C/c2ccc(OC(=O)c3cccc(C)c3)cc2)ccc1O	7.8	-0.2	2.7	-0.4	-10.4	nt	nt	nt	nt	nt
CC(=O)NS(=O)(=O)c1ccc(N=c2ssc3c2-c2ccc(C)cc2NC3(C)C)cc1	21.0	0.7	-4.5	-7.4	-12.7	nt	nt	nt	nt	nt
CC(C)c1ccc(Nc2nnns2)cc1	9.9	0.4	3.0	-1.5	-12.4	nt	nt	nt	nt	nt
O=C(O)c1ccc(/C=C/c2ccc3cccc(O)c3n2)cc1	-110.5	1.4	94.9*	98.4*	95.0*	98.0*	98.6*	101.9*	96.8*	78.4*
Cc1cc(C(=O)Nc2nc3ccc(S(C)(=O)=O)cc3s2)c(C)o1	-31.2	-8.5	41.2	93.3*	96.1*	33.7	88.9*	100.6*	93.6*	14.4
Cc1cccc(OCC(=O)Nc2nnc(-c3ccco3)s2)c1	-256.2	-1.8	-7.8	-5.3	-3.4	nt	nt	nt	nt	nt
COCn1c(-c2cccc(Br)c2)nc2ccccc21	10.5	0.4	22.0	39.8	50.9*	22.9	20.3	65.4*	41.9	54.9*
CCN(C(=O)Cn1c(=O)oc2ccccc21)c1ccc(C)c(C)c1	20.0	-1.0	-7.2	-7.5	-12.1	nt	nt	nt	nt	nt
Cc1ccnc(NC(=O)c2ccc([N+](=O)[O-])s2)c1	9.5	-0.7	23.1	42.7	35.1	nt	nt	nt	nt	nt

Bioassay records (PubChem)
